Assay outcomes: PubChem BioAssay, several laboratories
Shown are actives, neighbours in structure and some others; about 2.6% of the full set was active somewhere.
PolyA inhibitor = inhibitors of polyadenylation in S. cerevisiae | activity score, % at 12 µM | S. cerevisiae SKY197-pL101 polyadenylation reporter, beta-gal luminescence; efflux-impaired pdr1/pdr3 knockout yeast; score 100 = 6 SD above DMSO | 300,000 compounds, 0.02% hits;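 active means lowest replicate activity score at least 50, where 100 means six control SD above control mean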;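 further: yeast exposed to compound for 9 h at 30 °C; higher score means more reporter readthrough which indicates perturbed polyadenylation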
proCasp7 act = counter-screen: procaspase-7 (human) activation | recombinant procaspase-7, Ac-DEVD-pNA absorbance 405 nm; D23A/D198A/D206A triple mutant, cannot self-cleave; scale: DMSO 0, 5 µM enzyme 100 | P55210 | activation, % at 8.5 µM | AID 463210 | 330,000 compounds, 0.093% hits;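 active means percent activation above the screen-wide mean plus 3 SD, cut at about 25% in these data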
Target sequence (P55210 whole entry D23A/D198A/D206A): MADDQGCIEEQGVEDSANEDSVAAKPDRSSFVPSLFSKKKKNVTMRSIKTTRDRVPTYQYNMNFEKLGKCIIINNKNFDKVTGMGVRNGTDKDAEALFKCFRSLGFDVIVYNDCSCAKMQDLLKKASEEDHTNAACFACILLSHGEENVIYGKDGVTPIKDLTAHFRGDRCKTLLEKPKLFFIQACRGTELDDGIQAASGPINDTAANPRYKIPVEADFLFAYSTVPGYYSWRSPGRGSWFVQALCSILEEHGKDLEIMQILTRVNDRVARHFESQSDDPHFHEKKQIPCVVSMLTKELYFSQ
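signal = Epi-absorbance of released pNA at 405 nm, two timepoints | assay system = Uncleavable procaspase-7 mutant enzyme | reagent = Ac-DEVD-pNA substrate, 400 µM as added | times = 1 h enzyme–compound preincubation and 2 h substrate reaction, both 25 °C | benchmarks = low DMSO alone, high DMSO plus 5 µM PC-7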
AHR act = human AHR activation | AHR-responsive luciferase reporter cells, luminescence | activation, % at 5 µM | 320,000 compounds, 2.5% hits | AID 2796 | P35869; in the data active means activation above about 47%;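 further: 0% = vehicle wells and 100% = reference agonist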
procasp3 activ = procaspase-3 (human) activation. P42574. recombinant procaspase-3 D3A, Ac-DEVD-pNA absorbance 405 nm. activation, % at 8.5 µM. 330,000 compounds, 0.11% hits;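 active means activation above the mean of all tested compounds plus 3 SD, cut at about 21% in these data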;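 further: 0% = DMSO alone and 100% = DMSO wells spiked with extra 5 µM PC-3 D3A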
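material = Procaspase-3 D3A mutant | probe or stimulus = Ac-DEVD-pNA | compound = single dose, 8.5 µM nominal compound, 0.8% DMSO | timing = 1 h preincubation, 2 h reaction | measured by = 405 nm absorbance of p-nitroaniline, reads at 0 and 120 min | benchmarks = DMSO-only low control, 5 µM PC-3 D3A high control | repeats = singlicate, each compound tested once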
* = called active by the depositor; / = no result shown.

SMILES | PolyA inhibitor | proCasp7 act | AHR act | procasp3 activ
COc1ccc(C2=NOC(Cn3nc(C(=O)NCC4CC4)cc3-c3ccccc3)C2)cc1 (stereo not drawn) | -7 | 4 | -1 | -2
CCc1nc(SC)[nH]c(=O)c1C | 2 | 6 | 0 | 1
CCS(=O)(=O)c1ncc(Cl)c(C(=O)Nc2ccc(S(=O)(=O)N3CCC(C)CC3)cc2)n1 | -16 | 3 | -2 | -4
COc1ccc(Nc2nc(C)cc(C)c2C#N)cc1 | -12 | -3 | 65* | -14
O=C(Nc1ccc2cccnc2c1)c1ccc(Br)cc1 | -20 | 5 | 50* | 9
COc1cc(/C=N/N(C)c2ccccc2)cc(Cl)c1O | -7 | -23 | 52* | -9
O=C(CSc1nc2ccccc2s1)NCCOc1ccc(Cl)cc1 | -22 | -4 | 48* | 0
O=C1/C(=C\c2cccs2)Sc2ccc3ccccc3c21 | / | -10 | 62* | -21
CCOc1ccc(NC(=O)COc2ccc(C(=O)NC(C)c3ccc(S(N)(=O)=O)cc3)cc2OC)cc1 (stereo not drawn) | -2 | 2 | 6 | 0
CCCn1c2ccccc2c2nnc(SCC(=O)OC)nc21 | -9 | 0 | 2 | 4
Cc1ccc(C(=O)NCC(=O)Nc2ccc(S(=O)(=O)Nc3cc(C)nc(C)n3)cc2)cc1 | / | -1 | 0 | -8
Fc1c(F)c(F)c(/C=N/NC(=S)Nc2cccnc2)c(F)c1F | 2 | 12 | 71* | -8
Cc1csc2ncc(C(=O)NCc3ccccn3)c(=O)n12 | 16 | 7 | 47* | 15
COc1ccc(C(=O)Nc2c(O)ccc3ccccc23)cc1OC | 7 | -8 | 53* | 2
Cc1cccc(C(=O)OCC(=O)Nc2c(C)n(C)n(-c3ccccc3)c2=O)c1 | / | -2 | -1 | 9
CCc1ccc(C(=O)Nc2ccc(C)c(NS(C)(=O)=O)c2)cc1 | -6 | 7 | 65* | -6
Cc1ccsc1/C=N/N=C/c1sccc1C | 5 | -2 | 70* | 3
CN(C)c1ccsc1C(=O)NNS(=O)(=O)c1ccc(Cl)cc1 | -3 | 2 | 2 | -9
CC1(C)SC2c3ccccc3C(=O)N2[C@@H]1C(=O)O (stereo partly drawn) | -9 | 12 | -1 | 5
c1ccc2c(c1)nc(N1CCOCC1)c1c3ccccc3[nH]c21 | -34 | 11 | 95* | 8
Cc1ccc(-c2nnn(CC(=O)N(CC(=O)NC3CCCC3)c3ccccc3F)n2)o1 | -11 | / | / | /
O=c1[nH]c(/C(Cl)=C/c2c(F)cccc2Cl)nc2cc(Cl)ccc12 | -1 | -2 | 58* | -7
O=C(NNC(=S)NC(=O)c1sc2ccccc2c1Cl)c1ccc(Cl)cc1 | 0 | -9 | 110* | 2
CCOc1ccccc1NC(=O)COC(=O)CN1C(=O)NC(C)(C)C1=O | / | -6 | 2 | 4
COc1ccc(-n2nc3cc(C)c(N)c(Br)c3n2)cc1 | -5 | 5 | 49* | 7
SMILES | PolyA inhibitor | proCasp7 act | AHR act | procasp3 activ
OCCSc1ncnc2c1oc1ccccc12 | 5 | 2 | -4 | 1
CC1CCN(C(=O)c2ccc(CNS(=O)(=O)c3ccc(C(C)(C)C)cc3)cc2)CC1 | / | 3 | 0 | 10
Cc1nc(NC(=O)CC(C)C)sc1-c1csc(Nc2ccc(Cl)cc2Cl)n1 | 14 | -5 | 61* | -1
CC1CCC(NC(=O)c2ccc(NC3=NC4CS(=O)(=O)CC4S3)cc2)CC1 (stereo not drawn) | 13 | -3 | -1 | 6
Brc1ccc(C2=Nn3c(nnc3-c3n[nH]c4c3CCC4)SC2)cc1 | -5 | -8 | 78* | -10
Nc1cc(C(=O)OCC(=O)Nc2cccc(S(=O)(=O)N3CCOCC3)c2)ccc1Cl | / | 3 | 2 | 2
CCOc1ccc(-c2c(C(=O)N/N=C(\C)c3ccncc3)nnn2-c2nonc2N)cc1 | -7 | -5 | 15 | 7
CCOc1ccccc1Nc1nc2ccccc2[nH]1 | 7 | 2 | 50* | -2
COc1ccc(OC)c(/C=N/Nc2cc(C)nc(N3CCOCC3)n2)c1 | 1 | 3 | 68* | -1
O=c1[nH]c(CSc2nc3ccccc3s2)nc2ccccc12 | -7 | 0 | 66* | -1
Cc1ccc(C)c(N/C(N)=N/c2nc(C)cc(C)n2)c1 | -2 | 9 | 29 | 3
COc1ccc(C(=O)CSC2=C(C#N)C3(CCCCC3)C(C#N)=C(N)N2)cc1 | -8 | -4 | 52* | 2
COc1ccc(OC)c(Nc2nc(-c3sc(NC(=O)c4ccccc4)nc3C)cs2)c1 | -6 | -8 | 55* | -19
